In assay [1] the test system is Mus musculus. Nature of the assay: Antiinflammatory activity in DBA/1 mouse collagen-induced arthritis model assessed as reduction in number of PMA/ionomycin-stimulated total DLN cells expressing IL-17 at 50 ug/kg, sc administered 2 days prior to collagen challenge continued till day 21 post collagen challenge by flow cytometric analysis relative to control. It is filed as functional, organism-based. The method in brief: (§1)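 CIA mice given test agent (1 μg/dose) or PBS subcutaneously on days −2, 0 and 21. Draining lymph node cells (10^6/mL) in complete RPMI were stimulated ± 50 ng/mL PMA plus 500 ng/mL ionomycin, with 10 μg/mL brefeldin A for 5 h at 37 °C. Cells were surface-stained for CD4, CD8 and γδ, fixed and permeabilized, then stained for intracellular IFNγ and IL-17A. Gating used isotype controls. Cell numbers per individual mouse; naive n = 7, treated groups n = 13.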

The species entered for assay [2] is Mus musculus. Nature of the assay: Inhibition of TLR4/IL-1R in BALB/c mouse BMDM assessed as downregulation of LPS-stimulated MyD88 protein expression at 5 ug/mL after 20 hrs by Western blotting analysis relative to control. Summed up: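 Bone marrow macrophages were treated 20 h with medium, compound (1 or 5 μg/mL) or LPS (100 ng/mL) and lysed in modified RIPA buffer. Protein (30 μg) was separated on Bis-Tris gels, and MyD88 and GAPDH were detected by Western blot with ECL. Densitometric MyD88:GAPDH ratio was normalized to the RPMI value, from six analyses.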
(In general: In western blotting, separated proteins are transferred to a membrane and probed.)

In assay [3] the test system is Mus musculus. The experiment in a line: Antiinflammatory activity in DBA/1 mouse collagen-induced arthritis model assessed as reduction in number of CD4+ T cells at 50 ug/kg, sc administered 2 days prior to collagen challenge continued till day 21 post collagen challenge. It is filed as functional, organism-based. The note with it: T-cell. The method in brief:
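Dosing was 1 μg/dose or PBS given subcutaneously on days −2, 0 and 21 of CIA. Total, CD4+, CD8+ and γδ T cell numbers in draining lymph nodes were counted by flow cytometry for each mouse. Naive mice not exposed to collagen served as a further control (naive n = 7; PBS and treated n = 13).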

For assay [4], the system named is Mus musculus. The experiment in a line: Antiinflammatory activity in DBA/1 mouse collagen-induced arthritis model assessed as reduction in number of PMA/ionomycin-stimulated CD8+ T cells expressing IFNgamma at 50 ug/kg, sc administered 2 days prior to collagen challenge continued till day 21 post collagen challenge by flow cytometric analysis relative to control. It is filed as functional, organism-based. The settings on record: T-cell. The method in brief: as §1

Assay [5] has as its system Mus musculus. Nature of the assay: Antiinflammatory activity in DBA/1 mouse collagen-induced arthritis model assessed as effect on number of PMA/ionomycin-stimulated gammadelta+ T cells expressing IFNgamma at 50 ug/kg, sc administered 2 days prior to collagen challenge continued till day 21 post collagen challenge by flow cytometric analysis relative to control. It is filed as functional, organism-based. The note with it: T-cell. Background: Flow cytometry measures light scatter and fluorescence of single cells or particles in a stream.

Assay [6] concerns the target T1, Toll-like receptor 9 (Mus musculus) (UniProt Q9EQU3).
T1 sequence (whole entry): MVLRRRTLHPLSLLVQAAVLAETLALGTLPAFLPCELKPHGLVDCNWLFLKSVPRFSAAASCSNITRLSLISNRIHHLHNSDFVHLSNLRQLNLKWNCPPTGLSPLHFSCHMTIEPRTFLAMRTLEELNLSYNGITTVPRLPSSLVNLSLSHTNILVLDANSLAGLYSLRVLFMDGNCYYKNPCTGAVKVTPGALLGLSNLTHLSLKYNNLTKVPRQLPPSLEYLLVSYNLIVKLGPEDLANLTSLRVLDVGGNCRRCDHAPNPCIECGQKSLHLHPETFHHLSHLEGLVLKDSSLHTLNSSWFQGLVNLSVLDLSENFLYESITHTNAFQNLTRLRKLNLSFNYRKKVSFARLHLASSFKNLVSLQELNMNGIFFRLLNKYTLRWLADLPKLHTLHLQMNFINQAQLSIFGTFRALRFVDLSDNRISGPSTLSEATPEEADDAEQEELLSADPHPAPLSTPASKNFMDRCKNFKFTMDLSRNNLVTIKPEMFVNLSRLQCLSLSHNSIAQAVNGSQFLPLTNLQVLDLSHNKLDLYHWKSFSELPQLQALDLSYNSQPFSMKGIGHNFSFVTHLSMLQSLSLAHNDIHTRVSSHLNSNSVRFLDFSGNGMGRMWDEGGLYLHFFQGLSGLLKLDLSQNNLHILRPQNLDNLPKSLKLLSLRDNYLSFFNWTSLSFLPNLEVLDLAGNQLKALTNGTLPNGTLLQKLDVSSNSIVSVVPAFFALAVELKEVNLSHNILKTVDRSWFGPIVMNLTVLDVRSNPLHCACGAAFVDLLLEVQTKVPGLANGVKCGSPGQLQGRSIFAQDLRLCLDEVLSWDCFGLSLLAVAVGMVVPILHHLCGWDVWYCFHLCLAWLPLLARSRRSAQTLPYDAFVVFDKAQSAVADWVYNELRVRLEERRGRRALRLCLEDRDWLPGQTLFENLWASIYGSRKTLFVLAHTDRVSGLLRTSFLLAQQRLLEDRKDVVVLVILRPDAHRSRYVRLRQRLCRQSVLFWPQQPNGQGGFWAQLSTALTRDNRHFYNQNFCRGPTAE
Nature of the assay: Inhibition of TLR9-mediated NFkappaB p65 activation in CpG-stimulated BALB/c mouse BMDM at 5 ug/ml preincubated for 18 hrs followed by CpG challenge measured after 1 hr by TransAM ELISA. Summed up:
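Bone marrow macrophages (4 × 10^6/well) had their medium changed after 24 h, were pretreated with compounds at 5 μg/mL for 18 h, then stimulated for 1 h with 100 ng/mL LPS, 10 ng/mL BLP or 1 μM CpG. Activated NFκB p65 in nuclear extracts was measured by TransAM ELISA in duplicate.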

For 1 compound, Activity, fold change (FC) and inhibition results are on record in ChEMBL document CHEMBL3108700, “Designing anti-inflammatory drugs from parasitic worms: a synthetic small molecule analogue of the Acanthocheilonema viteae product ES-62 prevents development of collagen-induced arthritis” (J Med Chem, 2013).

Molecules are shown by their SMILES. The source made the active and inactive calls. The rule behind the calls is not given here.

In the case of `CN(C)CCS(=O)(=O)Cc1ccc(Br)cc1`, the outcome in the assay on Mus musculus [1], with Mus musculus [3] and with Mus musculus [4] was Active. The fold change (FC) in the assay filed under Mus musculus [2] was determined as 0.736. Also, the result in the assay with Mus musculus [5] was inactive. Besides, in assay [6], the inhibition result is “Active”.
